In ChEMBL document CHEMBL4196175, “First SAR Study for Overriding NRAS Mutant Driven Acute Myeloid Leukemia” (J Med Chem, 2018):
Activity calls are given as the source filed them. No cut-off for these calls is given here.

Tests used:
Activated CDC42 kinase 1 = Activated CDC42 kinase 1 (Homo sapiens, UniProt Q07912); assay: Inhibition of ACK1 (unknown origin) by radiometric biochemical kinase assay
[1] = target: T1, Mitogen-activated protein kinase kinase kinase kinase 2 (Homo sapiens, UniProt Q12851); assay: Inhibition of GCK (unknown origin) by radiometric biochemical kinase assay
T1 sequence (Q12851 whole entry): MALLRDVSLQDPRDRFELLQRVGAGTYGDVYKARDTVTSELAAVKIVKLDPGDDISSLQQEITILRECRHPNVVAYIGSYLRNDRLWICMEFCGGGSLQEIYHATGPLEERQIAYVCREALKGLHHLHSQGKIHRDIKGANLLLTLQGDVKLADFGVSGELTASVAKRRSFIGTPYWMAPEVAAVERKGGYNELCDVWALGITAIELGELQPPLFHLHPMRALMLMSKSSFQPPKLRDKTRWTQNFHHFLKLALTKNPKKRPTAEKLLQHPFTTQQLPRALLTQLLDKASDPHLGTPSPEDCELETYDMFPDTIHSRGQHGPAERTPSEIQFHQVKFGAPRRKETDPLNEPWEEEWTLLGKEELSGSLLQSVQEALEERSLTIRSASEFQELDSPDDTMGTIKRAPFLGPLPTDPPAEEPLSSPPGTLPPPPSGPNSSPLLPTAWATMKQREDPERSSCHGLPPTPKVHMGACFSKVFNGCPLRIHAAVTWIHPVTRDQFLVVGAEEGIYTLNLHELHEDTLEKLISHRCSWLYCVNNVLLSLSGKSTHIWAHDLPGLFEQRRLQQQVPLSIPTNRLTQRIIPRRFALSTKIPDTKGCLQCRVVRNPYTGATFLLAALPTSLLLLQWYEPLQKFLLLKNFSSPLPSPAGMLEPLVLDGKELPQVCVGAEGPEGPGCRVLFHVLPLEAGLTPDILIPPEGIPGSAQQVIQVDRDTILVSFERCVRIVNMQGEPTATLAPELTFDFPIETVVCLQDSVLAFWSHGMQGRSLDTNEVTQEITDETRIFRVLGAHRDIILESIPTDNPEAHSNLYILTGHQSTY

[2] = Growth inhibition of parental mouse BA/F3 cells after 72 hrs by celltiter-glo assay; assay type: cell-based, BaF3
Mus musculus = species on record: Mus musculus; assay: Inhibition of ACK1/GCK in mouse BA/F3 cells assessed as reduction in NRAS-G12D mutant-mediated cell proliferation after 72 hrs by celltiter-glo assay; assay type: cell-based
OCI-AML-3 [3] = assay: Growth inhibition of human OCI-AML3 cells harboring NRAS-Q61L mutant after 72 hrs by celltiter-glo assay; assay type: functional; details: OCI-AML-3, 72 h
[4] = Growth inhibition of parental human U937 cells after 72 hrs by celltiter-glo assay; assay type: cell-based, U-937
[5] = Metabolic stability in human liver microsomes assessed as compound remaining at 1 uM after 30 mins; assay type: ADME, microsome; details: read-out: Stability
[6] = Metabolic stability in dog liver microsomes assessed as compound remaining at 1 uM after 30 mins; assay type: ADME, Canis lupus familiaris, microsome; details: read-out: Stability
[7] = Metabolic stability in rat liver microsomes assessed as compound remaining at 1 uM after 30 mins; assay type: ADME, microsome; details: read-out: Stability
[8] = Metabolic stability in mouse liver microsomes assessed as compound remaining at 1 uM after 30 mins; assay type: ADME, microsome; details: read-out: Stability
CYP1A2 = target: T2, CYP1A2 (Homo sapiens, UniProt P05177); assay: Inhibition of CYP1A2 (unknown origin) assessed as activity remaining at 10 uM relative to control; assay type: ADME; details: read-out: Activity
T2 sequence (P05177 whole entry): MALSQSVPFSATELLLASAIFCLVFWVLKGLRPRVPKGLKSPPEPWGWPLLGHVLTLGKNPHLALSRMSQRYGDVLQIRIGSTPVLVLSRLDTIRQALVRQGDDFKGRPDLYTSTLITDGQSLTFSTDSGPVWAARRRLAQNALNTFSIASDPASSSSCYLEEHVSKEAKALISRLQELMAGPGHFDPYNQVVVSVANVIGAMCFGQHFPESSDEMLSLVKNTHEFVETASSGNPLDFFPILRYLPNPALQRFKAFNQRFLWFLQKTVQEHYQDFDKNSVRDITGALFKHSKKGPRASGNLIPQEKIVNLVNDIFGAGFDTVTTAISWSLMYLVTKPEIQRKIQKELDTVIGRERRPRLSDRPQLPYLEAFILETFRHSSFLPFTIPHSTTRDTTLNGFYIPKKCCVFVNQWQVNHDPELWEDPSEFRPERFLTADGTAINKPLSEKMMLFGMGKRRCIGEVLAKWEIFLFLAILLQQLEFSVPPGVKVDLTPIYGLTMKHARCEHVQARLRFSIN

CYP2C9 = CYP2C9 (Homo sapiens, UniProt P11712); assay: Inhibition of CYP2C9 (unknown origin) assessed as activity remaining at 10 uM relative to control; assay type: ADME; details: read-out: Activity
Sequence of CYP2C9 (P11712 whole entry): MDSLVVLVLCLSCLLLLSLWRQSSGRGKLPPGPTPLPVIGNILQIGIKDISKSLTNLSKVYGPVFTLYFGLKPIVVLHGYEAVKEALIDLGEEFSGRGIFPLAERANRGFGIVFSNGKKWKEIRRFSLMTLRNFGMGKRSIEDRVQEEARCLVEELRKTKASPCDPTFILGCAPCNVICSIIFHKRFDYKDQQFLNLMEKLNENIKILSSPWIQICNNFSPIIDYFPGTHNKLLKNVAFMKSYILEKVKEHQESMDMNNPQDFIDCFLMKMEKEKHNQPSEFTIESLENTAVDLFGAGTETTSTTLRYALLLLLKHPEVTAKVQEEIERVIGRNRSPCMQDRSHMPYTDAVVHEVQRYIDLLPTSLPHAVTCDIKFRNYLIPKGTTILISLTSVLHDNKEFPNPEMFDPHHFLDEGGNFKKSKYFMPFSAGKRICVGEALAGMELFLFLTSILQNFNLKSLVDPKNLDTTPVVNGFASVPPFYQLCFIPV

CYP2D6 = CYP2D6 (Homo sapiens, UniProt P10635); assay: Inhibition of CYP2D6 (unknown origin) assessed as activity remaining at 10 uM relative to control; assay type: ADME; details: read-out: Activity
Sequence of CYP2D6 (P10635 whole entry): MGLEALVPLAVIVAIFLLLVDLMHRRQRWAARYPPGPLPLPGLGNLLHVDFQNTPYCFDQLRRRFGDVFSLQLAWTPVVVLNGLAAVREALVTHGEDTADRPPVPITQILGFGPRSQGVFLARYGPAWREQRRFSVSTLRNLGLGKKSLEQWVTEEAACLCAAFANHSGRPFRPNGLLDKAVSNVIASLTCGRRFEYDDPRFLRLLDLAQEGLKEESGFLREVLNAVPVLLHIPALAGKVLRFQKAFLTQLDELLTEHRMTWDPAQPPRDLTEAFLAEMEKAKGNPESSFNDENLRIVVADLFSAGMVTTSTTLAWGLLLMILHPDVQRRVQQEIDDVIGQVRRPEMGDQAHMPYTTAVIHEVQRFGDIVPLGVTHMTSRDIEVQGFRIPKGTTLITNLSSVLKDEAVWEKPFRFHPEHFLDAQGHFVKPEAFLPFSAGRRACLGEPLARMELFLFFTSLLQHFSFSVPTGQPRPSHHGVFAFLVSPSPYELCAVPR

CYP3A4 = CYP3A4 (Homo sapiens, UniProt P08684); assay: Inhibition of CYP3A4 (unknown origin) assessed as activity remaining at 10 uM relative to control; assay type: ADME; details: read-out: Activity
Sequence of CYP3A4 (P08684 whole entry): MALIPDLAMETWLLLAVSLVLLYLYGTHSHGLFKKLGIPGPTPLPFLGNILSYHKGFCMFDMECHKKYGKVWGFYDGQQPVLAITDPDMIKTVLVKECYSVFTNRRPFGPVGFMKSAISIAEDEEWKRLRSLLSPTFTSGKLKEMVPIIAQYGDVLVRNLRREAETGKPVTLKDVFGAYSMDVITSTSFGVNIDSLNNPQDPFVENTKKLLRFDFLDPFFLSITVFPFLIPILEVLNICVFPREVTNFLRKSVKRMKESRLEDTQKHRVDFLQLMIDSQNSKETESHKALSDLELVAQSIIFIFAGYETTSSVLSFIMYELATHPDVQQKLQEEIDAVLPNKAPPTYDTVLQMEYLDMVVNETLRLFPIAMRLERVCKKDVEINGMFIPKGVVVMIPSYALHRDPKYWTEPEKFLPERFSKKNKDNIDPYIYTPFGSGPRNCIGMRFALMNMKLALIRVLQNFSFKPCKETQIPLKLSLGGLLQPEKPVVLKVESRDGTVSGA

OCI-AML-3 [9] = assay: Growth inhibition of ACK1/GCK knockdown human OCI-AML3 cells harboring NRAS-Q61L mutant at 0.05 uM after 72 hrs by celltiter-glo assay; assay type: functional, cell-based
OCI-AML-3 [10] = assay: Growth inhibition of ACK1/GCK knockdown human OCI-AML3 cells harboring NRAS-Q61L mutant at 0.5 uM after 72 hrs by celltiter-glo assay; assay type: functional, cell-based
OCI-AML-3 [11] = assay: Growth inhibition of ACK1/GCK knockdown human OCI-AML3 cells harboring NRAS-Q61L mutant at 0.2 uM after 72 hrs by celltiter-glo assay; assay type: functional, cell-based
[12] = Selectivity index, ratio of GI50 for parental human U937 cells to GI50 for human OCI-AML3 cells harboring NRAS-Q61L mutant
How it was run: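 Human AML lines OCI-AML3 (NRAS mutant) and U937 (NRAS wild-type) were exposed to inhibitors for 72 h. GI50 is the concentration giving half-maximal growth inhibition, averaged with SD (n = 3, duplicate). The index is the U937 GI50 divided by the OCI-AML3 GI50.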

Sequence of Activated CDC42 kinase 1 (Q07912 whole entry): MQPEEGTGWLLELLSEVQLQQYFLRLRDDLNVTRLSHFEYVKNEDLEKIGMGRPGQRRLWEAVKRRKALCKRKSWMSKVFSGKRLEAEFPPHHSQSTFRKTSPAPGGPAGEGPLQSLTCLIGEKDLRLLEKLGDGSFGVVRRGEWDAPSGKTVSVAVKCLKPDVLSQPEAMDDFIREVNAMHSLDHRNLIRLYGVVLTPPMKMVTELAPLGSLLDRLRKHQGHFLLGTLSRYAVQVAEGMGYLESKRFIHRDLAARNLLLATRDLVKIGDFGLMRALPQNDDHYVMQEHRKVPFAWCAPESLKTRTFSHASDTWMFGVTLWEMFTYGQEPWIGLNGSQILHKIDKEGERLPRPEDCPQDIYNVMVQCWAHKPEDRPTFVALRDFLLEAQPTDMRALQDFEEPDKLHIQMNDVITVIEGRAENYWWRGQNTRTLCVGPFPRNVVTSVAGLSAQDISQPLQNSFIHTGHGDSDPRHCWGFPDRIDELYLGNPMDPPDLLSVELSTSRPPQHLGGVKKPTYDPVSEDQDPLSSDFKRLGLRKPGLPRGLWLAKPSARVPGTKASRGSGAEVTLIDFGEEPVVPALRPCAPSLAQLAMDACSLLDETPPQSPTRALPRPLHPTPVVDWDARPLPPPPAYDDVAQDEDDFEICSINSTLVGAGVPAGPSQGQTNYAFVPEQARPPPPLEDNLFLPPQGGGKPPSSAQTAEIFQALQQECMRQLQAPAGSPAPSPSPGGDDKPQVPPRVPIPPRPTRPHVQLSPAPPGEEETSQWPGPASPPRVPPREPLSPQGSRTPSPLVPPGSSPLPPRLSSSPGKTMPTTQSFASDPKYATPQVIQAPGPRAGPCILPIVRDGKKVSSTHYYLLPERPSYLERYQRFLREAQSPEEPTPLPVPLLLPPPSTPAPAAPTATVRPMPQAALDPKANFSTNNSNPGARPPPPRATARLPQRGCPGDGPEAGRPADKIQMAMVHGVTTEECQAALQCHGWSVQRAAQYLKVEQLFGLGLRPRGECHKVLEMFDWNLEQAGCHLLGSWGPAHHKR

| Structure (SMILES) | IC50 (Activated CDC42 kinase 1) | IC50 [1] | GI50 at 72 h [2] | GI50 (Mus musculus) | GI50 (OCI-AML-3 [3]) | GI50 at 72 h [4] | remaining at 0.5 h, 1 µM [5] | remaining at 0.5 h, 1 µM [6] | remaining at 0.5 h, 1 µM [7] | remaining at 0.5 h, 1 µM [8] | activity at 10 µM (CYP1A2) | activity at 10 µM (CYP2C9) | activity at 10 µM (CYP2D6) | activity at 10 µM (CYP3A4) | growth inhibition (GI) (OCI-AML-3 [9]) | growth inhibition (GI) (OCI-AML-3 [10]) | growth inhibition (GI) (OCI-AML-3 [11]) | RatioGI50 [12] |
| --- | --- | --- | --- | --- | --- | --- | --- | --- | --- | --- | --- | --- | --- | --- | --- | --- | --- | --- |
| Cc1ccc(Nc2ncc3c(n2)N(C)C(=O)N(c2cc(NC(=O)c4cc(-n5cnc(C)c5)cc(C(F)(F)F)c4)ccc2C)C3)cn1 | 53 nM | 27 nM | > 5000 nM | 238 nM |  |  |  |  |  |  |  |  |  |  |  |  |  |  |
| Cc1ccc(Nc2ncc3c(n2)N(C)C(=O)N(c2cc(NC(=O)c4ccc(N5CCN(C)CC5)c(C(F)(F)F)c4)ccc2C)C3)cn1 | 28 nM | 10 nM | 685 nM | 341 nM |  |  |  |  |  |  |  |  |  |  |  |  |  |  |
| CCN1CCN(c2ccc(Nc3ncc4c(n3)N(C)C(=O)N(c3cc(NC(=O)c5cccc(C(F)(F)F)c5)ccc3C)C4)cc2)CC1 | 20 nM | 8 nM | 559 nM | 83 nM | 40 nM | 839 nM | 46.7% | 21.3% | 19.7% | 20.9% | 92.1% | 34.3% | 79.8% | > 100% | Active |  |  |  |
| Cc1ccc(Nc2ncc3c(n2)N(C)C(=O)N(c2cc(NC(=O)c4ccc(CN5CCN(C)CC5)c(C(F)(F)F)c4)ccc2C)C3)cn1 | 26 nM | 5 nM | 818 nM | 316 nM |  |  |  |  |  |  |  |  |  |  |  |  |  |  |
| Cc1ccc(NC(=O)c2ccc(CN3CCC(N(C)C)C3)c(C(F)(F)F)c2)cc1N1Cc2cnc(Nc3cnn(C)c3)nc2N(C)C1=O (stereo not given) | 25 nM | 8 nM | 414 nM | 68 nM |  |  |  |  |  |  |  |  |  |  |  |  |  |  |
| Cc1cc(Nc2ncc3c(n2)N(C)C(=O)N(c2cc(NC(=O)c4ccc(CN5CCC(N(C)C)C5)c(C(F)(F)F)c4)ccc2C)C3)n(C)n1 (stereo not given) | 11 nM | 17 nM | 509 nM | 123 nM |  |  |  |  |  |  |  |  |  |  |  |  |  |  |
| Cc1ccc(Nc2ncc3c(n2)N(C)C(=O)N(c2cc(NC(=O)c4ccccc4)ccc2C)C3)cn1 | 21 nM | 1080 nM | 2700 nM | 1470 nM |  |  |  |  |  |  |  |  |  |  |  |  |  |  |
| Cc1ccc(NC(=O)c2cccc(C(F)(F)F)c2)cc1N1Cc2cnc(NC3CC3)nc2N(C)C1=O | 35 nM | 42 nM | 5060 nM | 547 nM |  |  |  |  |  |  |  |  |  |  |  |  |  |  |
| Cc1ccc(Nc2ncc3c(n2)N(C)C(=O)N(c2cc(NC(=O)c4ccc(C)c(C(F)(F)F)c4)ccc2C)C3)cn1 | 20 nM | 39 nM | 870 nM | 387 nM | 394 nM | 19400 nM |  |  |  |  |  |  |  |  |  | Active |  |  |
| Cc1ccc(NC(=O)c2cccc(C(F)(F)F)c2)cc1N1Cc2cnc(Nc3ccccc3)nc2N(C)C1=O | 37 nM | 47 nM | 1790 nM | 380 nM |  |  |  |  |  |  |  |  |  |  |  |  |  |  |
| Cc1ccc(NC(=O)c2cccc(C(F)(F)F)c2)cc1N1Cc2cnc(NC3CCCCC3)nc2N(C)C1=O | 60 nM | 925 nM | 5220 nM | 2450 nM |  |  |  |  |  |  |  |  |  |  |  |  |  |  |
| CCN1CCN(C(=O)c2ccc(Nc3ncc4c(n3)N(C)C(=O)N(c3cc(NC(=O)c5ccc(CN6CCC(N(C)C)C6)c(C(F)(F)F)c5)ccc3C)C4)cn2)CC1 (stereo not given) | 21 nM | 14 nM | 704 nM | 94 nM |  |  |  |  |  |  |  |  |  |  |  |  |  |  |
| Cc1ccc(Nc2ncc3c(n2)N(C)C(=O)N(c2cc(NC(=O)c4cc(N5CCOCC5)cc(C(F)(F)F)c4)ccc2C)C3)cn1 | 26 nM | 45 nM | 1650 nM | 284 nM | 260 nM | 2800 nM |  |  |  |  |  |  |  |  |  |  | Active |  |
| CCN1CCN(c2ccc(Nc3ncc4c(n3)N(C)C(=O)N(c3cc(NC(=O)c5cccc(C(F)(F)F)c5)ccc3C)C4)cn2)CC1 | 28 nM | 7 nM | 264 nM | 71 nM | 30 nM | 1410 nM | 29.8% | 21.4% | 19.2% | 21.2% | 89.7% | 23% | 68% | > 100% | Active |  |  |  |
| Cc1ccc(Nc2ncc3c(n2)N(C)C(=O)N(c2cc(NC(=O)c4ccc(-n5cccc5)c(C(F)(F)F)c4)ccc2C)C3)cn1 | 10 nM | 24 nM | 317 nM | 69 nM | 267 nM | > 25000 nM |  |  |  |  |  |  |  |  |  |  | Active | 100 |
| Cc1ccc(Nc2ncc3c(n2)N(C)C(=O)N(c2cc(NC(=O)c4cc(N5CCC(O)CC5)cc(C(F)(F)F)c4)ccc2C)C3)cn1 | 40 nM | 72 nM | 671 nM | 118 nM | 143 nM | 2180 nM |  |  |  |  |  |  |  |  |  |  | Active |  |
| CC(=O)N1CCN(c2ccc(Nc3ncc4c(n3)N(C)C(=O)N(c3cc(NC(=O)c5ccc(CN6CCC(N(C)C)C6)c(C(F)(F)F)c5)ccc3C)C4)cn2)CC1 (stereo not given) | 25 nM | 16 nM | 187 nM | 41 nM |  |  |  |  |  |  |  |  |  |  |  |  |  |  |
| Cc1ccc(NC(=O)c2cccc(C(F)(F)F)c2)cc1N1Cc2cnc(NCCO)nc2N(C)C1=O | 21 nM | 33 nM | 3290 nM | 290 nM | 367 nM | 8530 nM |  |  |  |  |  |  |  |  |  | Active |  |  |
| Cc1ccc(NC(=O)c2cccc(C(F)(F)F)c2)cc1N1Cc2cnc(Nc3cnn(C)c3)nc2N(C)C1=O | 20 nM | 6 nM | 352 nM | 100 nM | 42 nM | 1120 nM | 78.8% | 71.3% | 98.4% | 73.3% | 88% | 42.9% | 78.8% | > 100% | Active |  |  |  |
